ChEMBL document CHEMBL3244398, “Oxidative and cardiovascular studies on natural and synthetic catecholamines” (J Med Chem, 1978)

How the values were obtained:
Rattus norvegicus = test: Acute pressor activity in iv dosed Sprague-Dawley rat assessed as duration of arterial systolic blood pressure by 30 mmHg maintenance; type: functional, Artery
Method in brief: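 Iv jugular-cannula dosing was used in male normotensive Sprague-Dawley rats (380 ± 20 g), with arterial pressure recorded by carotid cannula and transducer. Six doses over a tenfold range were each given to four animals. Duration is the seconds for which blood pressure was […].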

## C[C@H](N)Cc1ccc(O)c(O)c1
Rattus norvegicus
  Time: 34 s

## C[C@@H](N)Cc1ccc(O)c(O)c1
Rattus norvegicus
  Time: 20 s

## CC(N)Cc1ccc(O)c(O)c1 (racemic)
physchem
  pKa: 10
Rattus norvegicus
  Time: 22 s

## CNCC(C)c1ccc(O)c(O)c1 (racemic)
physchem
  pKa: 10.5
Rattus norvegicus
  Time: 28 s

## CC(CN)c1ccc(O)c(O)c1.Cl (racemic)
physchem
  pKa: 10
Rattus norvegicus
  Time: 29 s

## CNCC(OC)c1ccc(O)c(O)c1.Cl (racemic)
physchem
  pKa: 9.5
Rattus norvegicus
  Time: 21 s

## NCC(O)c1ccc(O)c(O)c1 (racemic)
physchem
  pKa: 9
Rattus norvegicus
  Time: 32 s

## CNCCc1ccc(O)c(O)c1 [DEOXIEPINEPHRINE]
physchem
  pKa: 10.5
Rattus norvegicus
  Time: 18 s

## CNC [DIMETHYLAMINE]
physchem
  pKa: 10.8

## NCCc1ccc(O)c(O)c1 [DOPAMINE]
physchem
  pKa: 10
Rattus norvegicus
  Time: 32 s

## CNC[C@H](O)c1ccc(O)c(O)c1 [EPINEPHRINE]
physchem
  pKa: 9.5
Rattus norvegicus
  Time: 12 s

## CN [METHYLAMINE]
physchem
  pKa: 10.6

## NC[C@H](O)c1ccc(O)c(O)c1 [NOREPINEPHRINE]
Rattus norvegicus
  Time: 32 s
